# ChEMBL document CHEMBL2311271 (Eur J Med Chem, 2013)
# Assays:
# [1] = system: Lewis lung carcinoma cell line; assay: Antitumor activity against mouse LLC cells xenografted in mouse assessed as tumor inhibition at 3 mg/kg, ip qd for 7 days measured every 3 days for 21 days; type: functional; settings: route intraperitoneal
# [2] = Antitumor activity against mouse Sarcoma 180 cells xenografted in mouse assessed as tumor inhibition at 3 mg/kg, ip qd for 7 days measured every 3 days for 21 days; type: functional; settings: Sarcoma-180, ip, route intraperitoneal
# Mus musculus = assay: Neurotoxicity in ip dosed C57BL/6 mouse assessed as tremble, twitch, jumping and supination response; type: toxicity, organism-based; settings: in vivo
# Summary of the method: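 C57BL/6 mice (9–12 weeks, 18–22 g), fasted overnight with water, dosed i.p. with 1.0–500 mg/kg in 0.5% CMC-Na; 10 per group (5 male, 5 female). Watched continuously 2 h for tremor, twitch, jumping, supination and other behavior, then intermittently to 24 h and occasionally to 14 days; killed day 14, with heart, liver and kidneys inspected.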
# [3] = Acute toxicity in ip dosed C57BL/6 mouse measured up to 14 days; type: organism-based; settings: in vivo
# Summary of the method: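 Healthy C57BL/6 mice (9–12 weeks, 18–22 g), fasted overnight, 10 per group (5 male, 5 female). Single i.p. dose, 1.0 to 500 mg/kg in 0.5% CMC-Na. Watched continuously for 2 h, intermittently over 24 h, then occasionally to day 14 for behaviour, deaths and delayed effects. Heart, liver and kidneys inspected at necropsy. LD50 derived graphically.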
# KB = assay: Cytotoxicity against human KB cells by MTT assay; type: functional, cell-based
# Summary of the method: (§1)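 Cells grown in RPMI-1640 with 10% fetal calf serum plus penicillin and streptomycin, 37 °C, 5% CO₂. Compounds in DMSO, final ≤2% (v/v), tested in 96-well cultures with MTT staining. IC₅₀ = concentration cutting optical density 50% versus untreated cells; three replicate wells per point; mean of three independent determinations.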
# U-251 = assay: Cytotoxicity against human U251 cells by MTT assay; type: functional, cell-based; summary of the method: as §1
# [4] = Cytotoxicity against human Blu-87 cells by MTT assay; type: functional, cell-based; summary of the method: as §1
# 769-P = assay: Cytotoxicity against human 769-P cells by MTT assay; type: functional, cell-based; summary of the method: as §1
# SCaBER = assay: Cytotoxicity against human SCaBER cells by MTT assay; type: functional, cell-based; summary of the method: as §1
# HT-29 = assay: Cytotoxicity against human HT-29 cells by MTT assay; type: functional, cell-based; summary of the method: as §1
# 786-0 = assay: Cytotoxicity against human 786-0 cells by MTT assay; type: functional, cell-based; summary of the method: as §1
# A-375 = assay: Cytotoxicity against human A375 cells by MTT assay; type: functional, cell-based; summary of the method: as §1
# A549 = assay: Cytotoxicity against human A549 cells by MTT assay; type: functional, cell-based; summary of the method: as §1
# OS-RC-2 = assay: Cytotoxicity against human OS-RC2 cells by MTT assay; type: functional, cell-based; summary of the method: as §1
# MCF7 = assay: Cytotoxicity against human MCF7 cells by MTT assay; type: functional, cell-based; summary of the method: as §1
# HepG2 = assay: Cytotoxicity against human HepG2 cells by MTT assay; type: functional, cell-based; summary of the method: as §1
# Bel-7402 = assay: Cytotoxicity against human Bel7402 cells by MTT assay; type: functional, cell-based; summary of the method: as §1
# BGC-823 = assay: Cytotoxicity against human BGC823 cells by MTT assay; type: functional, cell-based; summary of the method: as §1
# HeLa = assay: Cytotoxicity against human HeLa cells by MTT assay; type: functional, cell-based; summary of the method: as §1
# [5] = system: Lewis lung carcinoma cell line; assay: Antitumor activity against mouse LLC cells xenografted in mouse assessed as tumor inhibition at 0.63 mg/kg, ip qd for 7 days measured every 3 days for 21 days; type: functional; settings: route intraperitoneal
# [6] = Antitumor activity against mouse Sarcoma 180 cells xenografted in mouse assessed as tumor inhibition at 0.63 mg/kg, ip qd for 7 days measured every 3 days for 21 days; type: functional; settings: Sarcoma-180, ip, route intraperitoneal
# CWR22R = assay: Cytotoxicity against human 22Rv1 cells by MTT assay; type: functional, cell-based; summary of the method: as §1
# [7] = system: Lewis lung carcinoma cell line; assay: Antitumor activity against mouse LLC cells xenografted in mouse assessed as tumor inhibition at 1.2 mg/kg, ip qd for 7 days measured every 3 days for 21 days; type: functional; settings: route intraperitoneal
# [8] = Antitumor activity against mouse Sarcoma 180 cells xenografted in mouse assessed as tumor inhibition at 1.2 mg/kg, ip qd for 7 days measured every 3 days for 21 days; type: functional; settings: Sarcoma-180, ip, route intraperitoneal
# [9] = system: Lewis lung carcinoma cell line; assay: Antitumor activity against mouse LLC cells xenografted in mouse assessed as tumor inhibition at 2.5 mg/kg, ip qd for 7 days measured every 3 days for 21 days; type: functional; settings: route intraperitoneal
# [10] = Antitumor activity against mouse Sarcoma 180 cells xenografted in mouse assessed as tumor inhibition at 2.5 mg/kg, ip qd for 7 days measured every 3 days for 21 days; type: functional; settings: Sarcoma-180, ip, route intraperitoneal
# [11] = system: Lewis lung carcinoma cell line; assay: Antitumor activity against mouse LLC cells xenografted in mouse assessed as tumor inhibition at 30 mg/kg, ip qd for 7 days measured every 3 days for 21 days; settings: read-out: INH
# [12] = Antitumor activity against mouse Sarcoma 180 cells xenografted in mouse assessed as tumor inhibition at 30 mg/kg, ip qd for 7 days measured every 3 days for 21 days; settings: Sarcoma-180, ip, read-out: INH
# [13] = system: Lewis lung carcinoma cell line; assay: Antitumor activity against mouse LLC cells xenografted in mouse assessed as tumor inhibition at 40 mg/kg, ip qd for 7 days measured every 3 days for 21 days; type: functional; settings: route intraperitoneal
# [14] = Antitumor activity against mouse Sarcoma 180 cells xenografted in mouse assessed as tumor inhibition at 40 mg/kg, ip qd for 7 days measured every 3 days for 21 days; type: functional; settings: Sarcoma-180, ip, route intraperitoneal
SMILES,Activity (Mus musculus),LD50 at 336 h [3],IC50 (KB),IC50 (U-251),IC50 [4],IC50 (769-P),IC50 (SCaBER),IC50 (HT-29),IC50 (786-0),IC50 (A-375),IC50 (A549),IC50 (OS-RC-2),IC50 (MCF7),IC50 (HepG2),IC50 (Bel-7402),IC50 (BGC-823),IC50 (HeLa),IC50 (CWR22R),other results
CCn1c2cc(OCCCc3ccccc3)ccc2c2cc[n+](Cc3ccccc3)c(C)c21.[Br-],Non-toxic,15 mg/kg,< 1.5 µM,10.5 µM,17.3 µM,5 µM,16.2 µM,4.2 µM,1.5 µM,2.4 µM,2.3 µM,2.2 µM,2.8 µM,7.6 µM,2.4 µM,7.6 µM,2.2 µM,–,inhibition in vivo at 3 mg/kg [1]: 27.2%; inhibition in vivo at 3 mg/kg [2]: 53.1%
Cc1c2c(cc[n+]1Cc1ccccc1)c1ccc(OCCCc3ccccc3)cc1n2CCCc1ccccc1.[Br-],Non-toxic,3.75 mg/kg,< 1.5 µM,0.74 µM,1.5 µM,2.9 µM,7.7 µM,2 µM,2.2 µM,< 1.5 µM,3.3 µM,3.1 µM,6.6 µM,3.8 µM,2 µM,2.5 µM,3.1 µM,2.3 µM,inhibition in vivo at 0.63 mg/kg [5]: 33.7%; inhibition in vivo at 0.63 mg/kg [6]: 46.1%
CCC(CC)Oc1ccc2c3cc[n+](Cc4ccccc4)c(C)c3n(CCCc3ccccc3)c2c1.[Br-],Non-toxic,6.25 mg/kg,< 1.5 µM,2.1 µM,2.1 µM,< 1.5 µM,4.4 µM,2 µM,< 1.5 µM,< 1.5 µM,2 µM,2.5 µM,1.8 µM,3.1 µM,0.81 µM,2.5 µM,1.5 µM,< 1.5 µM,inhibition in vivo at 1.2 mg/kg [7]: 28%; inhibition in vivo at 1.2 mg/kg [8]: 41.5%
CCn1c2cc(OCC(C)C)ccc2c2cc[n+](Cc3ccccc3)c(C)c21.[Br-],Non-toxic,12.5 mg/kg,< 1.7 µM,17.3 µM,25.9 µM,5.2 µM,34.1 µM,4 µM,8.5 µM,7.8 µM,11.6 µM,10.6 µM,11.1 µM,9.6 µM,3.2 µM,10.6 µM,4.9 µM,–,inhibition in vivo at 2.5 mg/kg [9]: 30%; inhibition in vivo at 2.5 mg/kg [10]: 44.2%
O=P1(N(CCCl)CCCl)NCCCO1 (centres undefined) [CYCLOPHOSPHAMIDE ANHYDROUS],Non-toxic,–,–,–,–,–,–,–,–,–,–,–,–,–,–,–,–,–,inhibition in vivo at 30 mg/kg [11]: 85.6%; inhibition in vivo at 30 mg/kg [12]: 88.7%
CCn1c2cc(OCCCc3ccccc3)ccc2c2ccnc(C)c21,Non-toxic,200 mg/kg,22.6 µM,28 µM,16.7 µM,22.6 µM,6.5 µM,11.8 µM,13.2 µM,19.7 µM,22.6 µM,–,> 100 µM,11.4 µM,13.5 µM,11.9 µM,30.2 µM,–,inhibition in vivo at 40 mg/kg [13]: 21.7%; inhibition in vivo at 40 mg/kg [14]: 26%
